As usually defined, the IC50 is the concentration at which inhibition is half-maximal.

The test system of data set [1] is A549. Description: Inhibition of microtubule bundle formation in human A549 cells assessed as cell detachment at 200 ug/mL incubated for 1 hr by alpha-tubulin staining based fluorescence microscopy. The procedure, abridged:
(§1)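 A549 cells seeded on glass coverslips at 50000 cells/ml, grown 24 h, then exposed 1 h to 200 µg/ml conjugate or parent drug. Fixed and permeabilized in methanol at -20°C for 6 min, blocked in PBS + 5% BSA, stained with anti-α-tubulin (1:500, 1 h, 37°C), Alexa568 secondary and DAPI nuclei, then imaged by fluorescence microscopy at 63x.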

Data set [2] in a line: Stability of the compound in pH 10.2 carbonate buffer assessed as compound mean nano particles size at 2 mg/ml by quasi-elastic light scattering method. The format is physicochemical. The procedure, abridged:
(§2)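 Nanoassemblies formed by solvent displacement into water, 10 mM buffers (citrate or acetate pH 4.5, phosphate pH 7.5, borate or carbonate pH 10.2) or 100 mM NaCl, final 2 mg/mL. Mean diameter by quasi-elastic light scattering at 90° and 25°C, on samples diluted 1:20 in water; each value the average of five measurements.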

Data set [3] in a line: Stability in human serum at 37 degC assessed as ratio of HPLC area of peaks corresponding to intact compound at time zero at 2 mg/ml measured after 48 hrs. The data set is classed as ADME, cell-free. To be noted: read-out: Stability.
The nature of data set [4]: Stability of the compound in water assessed as compound mean nano particles size at 2 mg/ml by quasi-elastic light scattering method. The format is physicochemical. To be noted: buffer. The procedure, abridged: as §2
The subject of data set [5] is A549. Put plainly: Cytotoxicity against human A549 cells after 48 hrs by SRB assay. The data set is classed as functional, cell-based. To be noted: A549, 48 h. For orientation: In SRB staining, fixed cells bind dye roughly in proportion to their protein.
In data set [6] the test system is MCF7. Put plainly: Cytotoxicity against human MCF7 cells after 48 hrs by SRB assay. The data set is classed as functional, cell-based. The following applies: MCF7, 48 h. The method in brief:
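Nanoassemblies diluted in culture medium and added at various concentrations for 48 h at 37°C/5% CO₂. Survival % vs untreated control; run thrice in triplicate; IC50 from dose–effect curves.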

Data set [7] is described as follows: Stability of the compound in pH 4.5 acetate buffer assessed as compound mean nano particles size at 2 mg/ml by quasi-elastic light scattering method. The format is physicochemical. The procedure, abridged: as §2
A short description of data set [8]: Stability of the compound assessed as compound mean nano particles size diluted with water at 2 mg/ml measured after 3 months at 5 degC by quasi-elastic light scattering method. The data set is classed as physicochemical. To be noted: buffer, 2191.5 h. The procedure, abridged: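 Nanoassemblies made by nanoprecipitation in water as 2 mg/mL dispersions, stored at 5°C. Size checked after three months on samples diluted with water, by light scattering.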

Data set [9] is described as follows: Stability of the compound in pH 7.5 phosphate buffer assessed as compound mean nano particles size at 2 mg/ml by quasi-elastic light scattering method. The data set is classed as physicochemical. The procedure, abridged:
as §2

In data set [10] the test system is A549. Put plainly: Inhibition of microtubule bundle formation in human A549 cells assessed as cell shrinking at 200 ug/mL incubated for 1 hr by alpha-tubulin staining based fluorescence microscopy. The procedure, abridged:
as §1

Data set [11] is described as follows: Stability of the compound in presence of 100 mM NaCl assessed as compound mean nano particles size at 2 mg/ml by quasi-elastic light scattering method. The data set is classed as physicochemical. The method in brief:
as §2

Data set [12] in a line: Stability of the compound in pH 4.5 citrate buffer assessed as compound mean nano particles size at 2 mg/ml by quasi-elastic light scattering method. The format is physicochemical. The procedure, abridged: as §2
Data set [13] deals with MCF7. Description: Cytotoxicity against human MCF7 cells in presence of 10 mM DTT after 48 hrs by SRB assay. To be noted: MCF7, 48 h. The data set is classed as functional, cell-based.
Data set [14] in a line: Stability of the compound in pH 10.2 borate buffer assessed as compound mean nano particles size at 2 mg/ml by quasi-elastic light scattering method. The format is physicochemical. The method in brief:
as §2

Data set [15] can be described thus: Stability in pH 9 borate buffer. The data set is classed as physicochemical.
Data set [16] deals with A549. Put plainly: Induction of microtubule bundling in human A549 cells at 200 ug/mL incubated for 1 hr by alpha-tubulin staining based fluorescence microscopy. The format is cell-based. The method in brief: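 A549 cells grown in E-MEM with 10% FBS, 2 mM L-glutamine, penicillin and non-essential amino acids at 37°C, 5% CO2. Seeded at 50000 cells/ml on glass coverslips, exposed after 24 h. Then fixed and permeabilized in methanol at -20°C for 6 min and blocked in PBS+5% BSA. Stained with anti-α-tubulin (1:500), Alexa568 secondary and DAPI, and imaged by fluorescence microscopy.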

SMILES strings stand for the structures. Calls of active or inactive are those of the source. No cut-off for these calls is given here.

`CC(C)=CCC/C(C)=C/CC/C(C)=C/CC/C=C(\C)CC/C=C(\C)CCCOC(=O)CCCSSCCCC(=O)O[C@H]1[C@@H](C)CCC[C@H]2O[C@H]2C[C@@H](/C(C)=C/c2csc(C)n2)OC(=O)C[C@H](O)C(C)(C)C(=O)[C@@H]1C`: the inhibition result in data set [1] and in [10] was “Active” in each case. In addition, the Stability in data set [2] is recorded as 212.2 nm; in data set [4], 165.1 nm; in data set [7] it was 201.5 nm; in data set [8] it was 191.1 nm; in [9], 235.5 nm; in [11], 312.9 nm. Further, the Stability in data set [12] turned out to be 197.8 nm; in data set [14], 207.7 nm. Also, in data set [3], the remaining at 48 h, 2 mg/ml came out at 58%. In addition, the values for the IC50 in [5], in data set [6] and in data set [13] were > 5000 nM, 1300 nM and 500 nM, respectively.

`CC[C@@]1(OC(=O)CCCCCCCCC(=O)OCCC/C(C)=C/CC/C(C)=C/CC/C=C(\C)CC/C=C(\C)CCC=C(C)C)C(=O)OCc2c1cc1n(c2=O)Cc2cc3ccccc3nc2-1`: the Stability is reported as 242.9 nm in [2]; 160.2 nm in data set [4]; 275.9 nm in data set [7]; 172.4 nm in data set [8]; “Stable” in [15]; 201.5 nm in data set [9]. Further, the Stability in data set [11] is given as 461.1 nm; in data set [12], 375.4 nm; in [14], 202.3 nm. Further, in data set [3], the remaining at 48 h, 2 mg/ml was determined as 85%. Also, the values for the IC50 in data set [6] and in data set [13] were 10500 nM and 20100 nM, respectively.

With `CC[C@@]1(OC(=O)CCCSSCCCC(=O)OCCC/C(C)=C/CC/C(C)=C/CC/C=C(\C)CC/C=C(\C)CCC=C(C)C)C(=O)OCc2c1cc1n(c2=O)Cc2cc3ccccc3nc2-1`, the Stability in data set [2] came out at 250.6 nm; in data set [4], 195.3 nm; in data set [7], 224.3 nm; in data set [8], 210.2 nm; in data set [9], 198.9 nm; in [11] it was 339.7 nm. The Stability turned out to be 376.4 nm in data set [12] and 160.3 nm in data set [14]. Moreover, the remaining at 48 h, 2 mg/ml in data set [3] is 70%. The IC50 was > 5000 nM in data set [5], 8600 nM in [6] and 800 nM in [13].

`C/C(=C\c1csc(C)n1)[C@@H]1C[C@@H]2O[C@@H]2CCC[C@H](C)[C@H](O)[C@@H](C)C(=O)C(C)(C)[C@@H](O)CC(=O)O1` [EPOTHILONE A]: the inhibition entry in data set [1] and in [10] was “Active” throughout. The outcome in data set [16] was Active. The IC50 in [5] is > 5000 nM; in [6] it was 0.9 nM; in [13] it was 0.8 nM.

Regarding `COc1cc([C@@H]2c3cc4c(cc3[C@H](OC(=O)CCCCCCCCC(=O)OCCC/C(C)=C/CC/C(C)=C/CC/C=C(\C)CC/C=C(\C)CCC=C(C)C)[C@H]3COC(=O)[C@H]23)OCO4)cc(OC)c1OC`, the Stability in data set [2] is reported as 315 nm; in data set [4] it was 180.5 nm; in [7], 287.5 nm; in data set [8], 210.5 nm; in data set [15], “Stable”; in data set [9] it was 193.5 nm. For the same compound, the values for the Stability in [11], in data set [12] and in [14] were 720.3 nm, 629.2 nm and 211.3 nm, respectively. Besides, the remaining at 48 h, 2 mg/ml in data set [3] was 82%. Also, the IC50 in data set [6] was determined as 106000 nM; in data set [13], 111000 nM.

Take `CC(=O)O[C@H]1C(=O)[C@@]2(C)[C@H]([C@H](OC(=O)c3ccccc3)[C@]3(O)C[C@H](OC(=O)[C@H](OC(=O)OCC/C(C)=C/CC/C(C)=C/CC/C=C(\C)CC/C=C(\C)CCC=C(C)C)[C@@H](NC(=O)c4ccccc4)c4ccccc4)C(C)=C1C3(C)C)[C@]1(OC(C)=O)CO[C@@H]1C[C@@H]2O`: the remaining at 48 h, 2 mg/ml in data set [3] came to 94%. Also, the IC50 in [6] was 9100 nM; in data set [13], 8700 nM. In addition, the Stability in [8] is listed as 181.1 nm.

On to `CC(C)=CCC/C(C)=C/CC/C(C)=C/CC/C=C(\C)CC/C=C(\C)CCCOC(=O)CCCCCCCCC(=O)O[C@H]1[C@@H](C)CCC[C@H]2O[C@H]2C[C@@H](/C(C)=C/c2csc(C)n2)OC(=O)C[C@H](O)C(C)(C)C(=O)[C@@H]1C`, for which the Stability in [2] is recorded as 312.2 nm; in data set [4], 125.3 nm; in data set [7], 206 nm; in data set [8], 142.9 nm; in data set [15], “Stable”; in data set [9], 212.9 nm. In addition, the Stability in [11] is given as 502.4 nm; in data set [12], 203.2 nm; in [14] it was 351.1 nm. In addition, the remaining at 48 h, 2 mg/ml in [3] was determined as 70%. Moreover, the concentration for half-maximal inhibition (IC50) in data set [6] worked out at 40200 nM; in data set [13], 45100 nM.

Turning to `CC(=O)O[C@H]1C(=O)[C@@]2(C)[C@H]([C@H](OC(=O)c3ccccc3)[C@]3(O)C[C@H](OC(=O)[C@H](O)[C@@H](NC(=O)c4ccccc4)c4ccccc4)C(C)=C1C3(C)C)[C@]1(OC(C)=O)CO[C@@H]1C[C@@H]2O` [PACLITAXEL], the inhibition result in data set [1] and in data set [10] was “Active” each time. Further, in [16], the outcome was Active. This compound gave an IC50 in [5] of 82 nM.

For the compound `CC[C@@]1(O)C(=O)OCc2c1cc1n(c2=O)Cc2cc3ccccc3nc2-1` [CAMPTOTHECIN], the IC50 in [5] was determined as 1300 nM; in [6], 0.5 nM; in data set [13], 3 nM.

Turning to `COc1cc([C@@H]2c3cc4c(cc3[C@H](OC(=O)CCCSSCCCC(=O)OCCC/C(C)=C/CC/C(C)=C/CC/C=C(\C)CC/C=C(\C)CCC=C(C)C)[C@H]3COC(=O)[C@H]23)OCO4)cc(OC)c1OC`, the inhibition result in [1] and in [10] was “Active” each time. Also, the Stability in data set [2] was found to be 242.9 nm; in data set [4], 185.9 nm; in data set [7] it was 275.9 nm; in data set [8] it was 215.3 nm; in [9], 201.5 nm; in [11], 676 nm. Moreover, the values for the Stability in data set [12] and in data set [14] were 428.3 nm and 202.3 nm, respectively. Moreover, the remaining at 48 h, 2 mg/ml in data set [3] was 52%. Also, the IC50 in [5] worked out at 7640 nM; in data set [6] it was 400 nM; in data set [13], 60 nM.

As for `COc1cc([C@@H]2c3cc4c(cc3[C@H](O)[C@H]3COC(=O)[C@H]23)OCO4)cc(OC)c1OC` [PODOFILOX], the inhibition result in data set [1] and in [10] was “Active” throughout. The IC50 in [5] was determined as 59 nM; in data set [6], 0.1 nM; in data set [13], 0.4 nM.

Consider `CC(=O)O[C@H]1C(=O)[C@@]2(C)[C@H]([C@H](OC(=O)c3ccccc3)[C@]3(O)C[C@H](OC(=O)[C@H](OC(=O)CCCCCCCCC(=O)OCCC/C(C)=C/CC/C(C)=C/CC/C=C(\C)CC/C=C(\C)CCC=C(C)C)[C@@H](NC(=O)c4ccccc4)c4ccccc4)C(C)=C1C3(C)C)[C@]1(OC(C)=O)CO[C@@H]1C[C@@H]2O`, for which the Stability is 635.9 nm in [2]; 107.9 nm in data set [4]; > 2 um in data set [7]; 110.5 nm in data set [8]; “Stable” in data set [15]; 125.6 nm in [9]. Moreover, the Stability was > 2 um in data set [11], 391.2 nm in [12] and 161.4 nm in data set [14]. Further, in [3], the remaining at 48 h, 2 mg/ml was found to be 95%. In addition, the figures for the IC50 in [6] and in data set [13] were 1210 nM and 1530 nM, respectively.
